# According to ChEMBL document CHEMBL1121486, “Synthesis of nitrosourea derivatives of pyridine and piperidine as potential anticancer agents” (1980):
# Several values for one entry are separate records, joined by “and”; a condition that tells them apart may be missing. Equal entries are not always repeated.
# How the values were obtained:
# Mus musculus [1] = experiment: Compound tested for the effect on total white blood cell count and reported as percentage change from control on day 7 at 106 mg/kg (ip); format: functional
# Method in brief: (§1)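 Total white blood cell count in mice. Treatment was intraperitoneal at the listed mg/kg doses, 10 mice per group. Counts were taken on days 3, 5 and 7 and expressed as % change from control, with the control being each group's predose value. Significance was taken at p ≤ 0.05.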
# L1210 [2] = experiment: The effect of compound on mouse leukemia L1210 tumor (Intraperitoneally implanted)after single dose injected intraperitoneally on day 1 […] at OD of 100 mg/kg; format: functional; conditions: route intraperitoneal
# Mus musculus [3] = experiment: Compound tested for the effect on total white blood cell count and reported as percentage change from control on day 7 at 13.25 mg/kg (ip); format: functional; method in brief: as §1
# [4] = test system: Lewis lung carcinoma cell line; experiment: Effect of compound on Lewis Lung carcinoma after single dose injected intraperitoneally on day 1 recorded as percentage of cured animals at OD of 64 mg/kg; conditions: Mus musculus, route intraperitoneal
# 3EM 37 [5] = experiment: Effect of compound on 3EM 37 mouse ependymoblastoma after single ip injection on day 1 recorded as animal weight difference of the treated and the control (T-C) at OD of 100 mg/kg; format: functional; conditions: route intraperitoneal
# Mus musculus [6] = experiment: Compound tested for the effect on total white blood cell count and reported as percentage change from control on day 5 at 53 mg/kg (ip); format: functional; method in brief: as §1
# Mus musculus [7] = experiment: Compound tested for the effect on total white blood cell count and reported as percentage change from control on day 3 at 13.25 mg/kg (ip); format: functional; method in brief: as §1
# 3EM 37 [8] = experiment: Compound tested for activity against 3EM 37 mouse ependymoblastoma after single ip injection on day 1 at optimal dose of 100 mg/kg (Dose range 200-12.5); format: functional; conditions: route intraperitoneal
# L1210 [9] = experiment: Compound tested for activity against mouse leukemia L1210 tumor (Intracerebrally implanted) after single ip injection on day 1 at optimal dose of 100 mg/kg (Dose range 200-12.5); format: functional; conditions: route intraperitoneal
# 3EM 37 [10] = experiment: Effect of compound on 3EM 37 mouse ependymoblastoma after single ip injection on day 1 recorded as percentage of cured animals at OD of 100 mg/kg; format: functional; conditions: route intraperitoneal
# Mus musculus [11] = experiment: Compound tested for the effect on total white blood cell count and reported as percentage change from control on day 3 at 53 mg/kg (ip); format: functional; method in brief: as §1
# P388 [12] = experiment: Compound tested for toxicity against mouse P388 cell (Intraperitoneally implanted) after single ip injection on day 1 at optimal dose (OD) of 100 mg/kg on the 5th day after the injection of the compound; (6/6); format: functional; conditions: route intraperitoneal
# P388 [13] = experiment: The effect of compound on P388 cell after single dose injected intraperitoneally on day 1 […] at OD of 100 mg/kg; format: functional, Mus musculus; conditions: route intraperitoneal
# Method in brief: (§2)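 Mice bore intraperitoneally implanted P-388 leukaemia and were dosed across a mg/kg range, with an optimum dose picked. Toxicity survivors were scored on day 5 after injection. Outcomes were T – C animal weight difference (g) and % T/C. A cure was a 30-day survivor.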
# L1210 [14] = experiment: Compound tested for activity against mouse leukemia L1210 tumor (Intraperitoneally implanted) after single ip injection on day 1 at optimal dose of 100 mg/kg (Dose range 200-12.5); format: functional; conditions: route intraperitoneal
# Method in brief: (§3)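 L1210 leukaemia implanted intraperitoneally in mice. Compound given over a dose range (mg/kg); optimum dose selected. Survivors for toxicity recorded day 5 post-injection. Measures: T – C body weight difference (g), % T/C, and cures, defined as 30-day survivors.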
# [15] = test system: Lewis lung carcinoma cell line; experiment: Effect of compound on Lewis Lung carcinoma after single dose injected intraperitoneally on day 1 recorded as animal weight difference of the treated and the control (T-C) at OD of 64 mg/kg; format: functional, Mus musculus; conditions: route intraperitoneal
# Mus musculus [16] = experiment: Compound tested for the effect on total white blood cell count and reported as percentage change from control on day 5 at 13.25 mg/kg (ip); format: functional; method in brief: as §1
# L1210 [17] = experiment: Compound tested for toxicity against mouse leukemia L1210 tumor (Intraperitoneally implanted) after single ip injection on day 1 at optimal dose (OD) of 100 mg/kg on the 5th day after the injection of the compound; (6/6); format: functional; conditions: route intraperitoneal
# 3EM 37 [18] = experiment: Compound tested for toxicity against 3EM 37 Mouse Ependymoblastoma after single ip injection on day 1 at optimal dose (OD) of 100 mg/kg on the 5th day after the injection of the compound; (10/10); format: functional; conditions: route intraperitoneal
# Mus musculus [19] = experiment: Compound tested for the effect on total white blood cell count and reported as percentage change from control on day 3 at 26.5 mg/kg (ip); format: functional; method in brief: as §1
# Mus musculus [20] = experiment: Compound tested for the effect on total white blood cell count and reported as percentage change from control on day 7 at 53 mg/kg (ip); format: functional; method in brief: as §1
# P388 [21] = experiment: Compound tested for activity against mouse leukemia L1210 tumor (Intraperitoneally implanted) after single ip injection on day 1 at optimal dose of 100 mg/kg (Dose range 200-6.25); format: functional; conditions: route intraperitoneal; method in brief: as §3
# [22] = test system: Lewis lung carcinoma cell line; experiment: Compound tested for activity against Lewis lung carcinoma after single ip injection on day 1 at optimal dose of 64 mg/kg (Dose range 64-2); conditions: route intraperitoneal
# P388 [23] = experiment: Effect of compound on P388 cell after single ip injection on day 1 recorded as animal weight difference of the treated and the control (T-C) at OD of 100 mg/kg; format: functional, Mus musculus; conditions: route intraperitoneal; method in brief: as §2
# L1210 [24] = experiment: Compound tested for toxicity against mouse leukemia L1210 tumor (Intracerebrally implanted) after single ip injection on day 1 at optimal dose (OD) of 100 mg/kg on the 5th day after the injection of the compound; (6/6); format: functional; conditions: route intraperitoneal
# Mus musculus [25] = experiment: Compound tested for the effect on total white blood cell count and reported as percentage change from control on day 3 at 106 mg/kg (ip); format: functional; method in brief: as §1
# Mus musculus [26] = experiment: Compound tested for the effect on total white blood cell count and reported as percentage change from control on day 5 at 106 mg/kg (ip); format: functional; method in brief: as §1
# [27] = test system: Lewis lung carcinoma cell line; experiment: Effect of compound on Lewis Lung carcinoma after single ip injection on day 1 recorded as animal weight difference of the treated and the control (T-C) at OD of 64-2 mg/kg; format: functional, Mus musculus
# Mus musculus [28] = experiment: Compound tested for the effect on total white blood cell count and reported as percentage change from control on day 3 at 75 mg/kg (ip); format: functional; method in brief: as §1
# Mus musculus [29] = experiment: Compound tested for the effect on total white blood cell count and reported as percentage change from control on day 5 at 8.38 mg/kg (ip); format: functional; method in brief: as §1
# Mus musculus [30] = experiment: Compound tested for the effect on total white blood cell count and reported as percentage change from control on day 7 at 8.38 mg/kg (ip); format: functional; method in brief: as §1
# Mus musculus [31] = experiment: Compound tested for the effect on total white blood cell count and reported as percentage change from control on day 3 at 18.75 mg/kg (ip); format: functional; method in brief: as §1
# Mus musculus [32] = experiment: Compound tested for the effect on total white blood cell count and reported as percentage change from control on day 7 at 18.75 mg/kg (ip); format: functional; method in brief: as §1
# Mus musculus [33] = experiment: Compound tested for the effect on total white blood cell count and reported as percentage change from control on day 3 at 8.38 mg/kg (ip); format: functional; method in brief: as §1
# [34] = test system: Lewis lung carcinoma cell line; experiment: Effect of compound on Lewis Lung carcinoma after single dose injected intraperitoneally on day 1 recorded as percentage of cured animals at OD of 64 mg/kg; conditions: Mus musculus, route intraperitoneal; remark: listed apart in the source
# Mus musculus [35] = experiment: Compound tested for the effect on total white blood cell count and reported as percentage change from control on day 7 at 37.5 mg/kg (ip); format: functional; method in brief: as §1
# Mus musculus [36] = experiment: Compound tested for the effect on total white blood cell count and reported as percentage change from control on day 5 at 75 mg/kg (ip); format: functional; method in brief: as §1
# 3EM 37 [37] = experiment: Compound tested for toxicity against 3EM 37 mouse ependymoblastoma after single ip injection on day 1 at optimal dose (OD) of 100 mg/kg on the 5th day after the injection of the compound; (10/10); conditions: route intraperitoneal
# L1210 [38] = experiment: Compound tested for activity against mouse leukemia L1210 tumor (Intraperitoneally implanted) after single ip injection on day 1 at optimal dose of 100 mg/kg (Dose range 100-6.25); format: functional; conditions: route intraperitoneal; method in brief: as §3
# L1210 [39] = experiment: The effect of compound on mouse leukemia L1210 tumor (Intracerebrally implanted) after single dose injected intraperitoneally on day 1 […] at OD of 100 mg/kg; format: functional; conditions: route intraperitoneal
# Mus musculus [40] = experiment: Compound tested for the effect on total white blood cell count and reported as percentage change from control on day 5 at 18.75 mg/kg (ip); format: functional; method in brief: as §1
# L1210 [41] = experiment: Effect of compound on mouse leukemia L1210 tumor (Intraperitoneally implanted) after single dose injected intraperitoneally on day 1 recorded as animal weight difference of the treated and the control (T-C) at OD of 100 mg/kg; format: functional; conditions: route intraperitoneal; method in brief: as §3
# [42] = test system: 3EM 37 ependymoblastoma (Mus musculus); experiment: Compound tested for activity against 3EM 37 mouse ependymoblastoma after single ip injection on day 1 at optimal dose of 100 mg/kg (Dose range 200-12.5); conditions: route intraperitoneal
# Mus musculus [43] = experiment: Compound tested for the effect on total white blood cell count and reported as percentage change from control on day 3 at 37.5 mg/kg (ip); format: functional; method in brief: as §1
# Mus musculus [44] = experiment: Compound tested for the effect on total white blood cell count and reported as percentage change from control on day 5 at 37.5 mg/kg (ip); format: functional; method in brief: as §1
# Mus musculus [45] = experiment: Compound tested for the effect on total white blood cell count and reported as percentage change from control on day 7 at 75 mg/kg (ip); format: functional; method in brief: as §1
smiles,measurement,setting,value
O=C(O)/C=C\C(=O)O.O=NN(CCCl)C(=O)NC1CCN(Cc2ccccc2)CC1,Change,Mus musculus [1],1%
same,T/C,L1210 [2]; 100 mg/kg,379% and 151%
same,Change,Mus musculus [3],8%
same,T/C,[4],>353%
same,T-C,3EM 37 [5],-1.2 g
same,Change,Mus musculus [6],-5% and 5%
same,Change,Mus musculus [7],3%
same,Optimal dose,3EM 37 [8],100 mg/kg
same,Optimal dose,L1210 [9],100 mg/kg
same,T/C,3EM 37 [10],242%
same,Change,Mus musculus [11],-22%
same,Survival,P388 [12],6
same,T/C,P388 [13],361%
same,Optimal dose,L1210 [14],100 mg/kg
same,T-C,[15],-2.9 g
same,Change,Mus musculus [16],18%
same,Survival,L1210 [17],6
same,Survival,3EM 37 [18],10
same,Change,Mus musculus [19],12%
same,Change,Mus musculus [20],14% and 7%
same,Optimal dose,P388 [21],100 mg/kg
same,Optimal dose,[22],64 mg/kg
same,T-C,P388 [23],-4.5 g
same,Survival,L1210 [24],6
same,Change,Mus musculus [25],-67%
same,Change,Mus musculus [26],-35%
O=C(O)/C=C\C(=O)O.O=NN(CCCl)C(=O)NC1CCCN(Cc2ccccc2)C1 (stereo unspecified),Optimal dose,[27],64 mg/kg
same,T/C,L1210 [2],340%
same,Change,Mus musculus [28],-63%
same,Optimal dose,L1210 [9],100 mg/kg
same,T/C,3EM 37 [10],223%
same,Change,Mus musculus [29],15%
same,Change,Mus musculus [30],23%
same,Change,Mus musculus [31],-26%
same,Change,Mus musculus [32],40%
same,T-C,[15],-3.7 g
same,Change,Mus musculus [33],-19%
same,Survival,L1210 [17],6
same,T/C,[34],259%
same,Change,Mus musculus [35],60%
same,Change,Mus musculus [36],-45%
same,Survival,3EM 37 [37],10
same,Optimal dose,L1210 [38],100 mg/kg
same,T/C,L1210 [39],192%
same,Change,Mus musculus [40],-5%
same,Survival,L1210 [24],6
same,T-C,L1210 [41],-5 g
same,Optimal dose,[42],100 mg/kg
same,Change,Mus musculus [43],-20%
same,Change,Mus musculus [44],16%
same,Change,Mus musculus [45],11%
